This assay concerns the target T1, Fe(3+)-Zn(2+) purple acid phosphatase (Phaseolus vulgaris, UniProt P80366).
T1 sequence (P80366 whole entry): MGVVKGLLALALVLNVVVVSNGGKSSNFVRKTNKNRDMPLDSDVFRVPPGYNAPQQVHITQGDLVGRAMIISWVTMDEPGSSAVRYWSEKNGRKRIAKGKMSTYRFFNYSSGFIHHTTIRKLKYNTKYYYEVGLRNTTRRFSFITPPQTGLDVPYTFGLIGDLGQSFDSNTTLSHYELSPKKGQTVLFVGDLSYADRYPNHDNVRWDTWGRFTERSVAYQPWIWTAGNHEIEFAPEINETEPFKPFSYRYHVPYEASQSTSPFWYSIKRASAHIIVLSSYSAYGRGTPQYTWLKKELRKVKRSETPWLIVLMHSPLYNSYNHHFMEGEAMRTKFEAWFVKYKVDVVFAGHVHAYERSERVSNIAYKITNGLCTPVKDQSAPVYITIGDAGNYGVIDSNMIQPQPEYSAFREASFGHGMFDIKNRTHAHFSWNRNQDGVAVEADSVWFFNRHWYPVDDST
Nature of the assay: Inhibition of red kidney bean PAP at pH 6.2. In outline:
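Each enzyme was run at its own pH optimum: red kidney bean PAP at pH 6.2 and pig PAP at pH 4.9. IC50 values were determined experimentally. Separate inhibition constants were derived for binding to the free enzyme and to the enzyme–substrate complex.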

Take `CCCCCCCCCCOC(c1cccc2ccccc12)P(=O)(O)O` (racemic) [(+/-)-decyloxy(naphthalen-1-yl)methylphosphonic acid]: the affinity, expressed as Ki, was 4 µM.

As for `CCCCCCOC(c1cccc2ccccc12)P(=O)(O)O` (racemic) [(+/-)-hexyloxy(naphthalen-1-yl)methylphosphonic acid], the Ki (in general, a dissociation constant, usually derived from enzyme kinetics or from competition with a known ligand) worked out at 1470 µM.

For the molecule `CCCCCCCCOC(c1cccc2ccccc12)P(=O)(O)O` (racemic) [(+/-)-naphthalen-1-yl(octyloxy)methylphosphonic acid], the Ki came out at 50 µM.
